The list shows a part of the results. Active and inactive are the calls of the source.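 Rule for the calls, unless noted: active = mean percent activation of the reporter above a cutoff set as the average over tested compounds plus their standard deviation; inactive = the rest.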
Tests used:
[1] = target: Oxysterols receptor LXR-beta (Homo sapiens) (UniProt P55055); assay: nonspecific reporter activation via LXR – cell-based, luminescence, HEK293, H. contortus campaign, counter-screen for hcDAF-12 agonist project, confirmation (AID 743027); details: HEK293 Gal4-LXR tk-luc reporter, 24 h, at 6.8 µM, active compounds read high, normalized: DMSO 0%, positive control 100%
Method in brief: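 material = Gal4-LXR and tk-luc reporter transfected HEK293 cells | benchmarks = DMSO low control, positive-control high control | compound dosing = one nominal 6.8 µM dose, 0.68% DMSO | repeats = three replicates per compound | times = 24 h compound exposure at 37 °C, 5% CO2 | detection = One-Glo luciferase luminescence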

[2] = system: Nuclear hormone receptor DAF-12 (Haemonchus contortus); assay: hcDAF-12 luciferase reporter activation, retest – cell-based, luminescence, HEK293, lit1-tk-luc, triplicate, confirmation (AID 743032;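 active = mean activation across triplicate tests above the threshold derived from the earlier primary screen, cut at about 5.5% in these data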;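 note: 0% = DMSO only wells and 100% = 3 µM Δ7-dafachronic acid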); details: HEK293 hcDAF-12 lit1-tk-luc reporter, at 6.8 µM, active compounds read high, % of Δ7-dafachronic acid response

Oxysterols receptor LXR-beta (Homo sapiens), sequence (P55055 whole entry, looked up, the tested form may be a part): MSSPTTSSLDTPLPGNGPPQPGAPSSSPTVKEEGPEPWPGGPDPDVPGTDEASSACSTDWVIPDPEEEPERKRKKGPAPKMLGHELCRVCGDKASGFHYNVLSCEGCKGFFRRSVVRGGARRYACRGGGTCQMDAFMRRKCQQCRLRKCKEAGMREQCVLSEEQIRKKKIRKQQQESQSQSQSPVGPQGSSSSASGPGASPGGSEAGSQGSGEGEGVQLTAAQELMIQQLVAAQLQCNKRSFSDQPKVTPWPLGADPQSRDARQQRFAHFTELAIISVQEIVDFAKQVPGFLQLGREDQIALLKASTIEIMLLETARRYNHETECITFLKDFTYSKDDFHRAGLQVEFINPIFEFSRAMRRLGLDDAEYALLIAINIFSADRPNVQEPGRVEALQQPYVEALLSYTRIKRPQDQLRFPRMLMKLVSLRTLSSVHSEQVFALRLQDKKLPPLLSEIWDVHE

Row | Compound | activation [1] | activation [2]
1 | N[C@@H](Cc1ccccc1)C(=O)N1CCC(C(=O)NCC(=O)Nc2ccc(F)cc2)CC1 | -0.2% (inactive) | 0.19% (inactive)
2 | O=C(O)c1[nH]c2ccccc2c1C(c1cccc(O)c1)c1c(C(=O)O)[nH]c2ccccc12 | -0.02% (inactive) | 4.41% (inactive)
3 | CCCc1cc(C(=O)Nc2ccc(Cl)cn2)cs1 | 1.33% (inactive) | 4.99% (inactive)
4 | Cc1ccc(-c2nc3ccccc3[nH]2)cc1N | 2.07% (inactive) | 10.4% (active)
5 | COc1ccc(OCc2cc(C(=O)N3CCCC3)no2)c2ccccc12 | 0.67% (inactive) | 8.88% (active)
6 | CCc1ccc(-c2cc(C(=O)NN3CCN(C)CC3)c3ccccc3n2)cc1 | -0.24% (inactive) | 0.58% (inactive)
7 | N#Cc1c(NC(=O)C2CCCO2)sc2c1CCCCC2 (configuration not stated) | 1.18% (inactive) | 6.65% (active)
8 | c1ccc(-c2cc(-c3ccccc3)[nH]n2)cc1 | 1.43% (inactive) | 15.7% (active)
9 | NC(=O)Nc1ccccc1C(=O)NCCc1ccccc1 | 0.34% (inactive) | 4.12% (inactive)
10 | Cn1c(=O)c(C(=O)Nc2ncccn2)c(O)c2ccccc21 | 0.73% (inactive) | 15.3% (active)
11 | Cc1nc2cc(NC(=O)Nc3cccc(F)c3)ccc2n1C | 1.98% (inactive) | 11.2% (active)
12 | CC(=O)N1C(=O)/C(=C2\SC(=S)N(NC(=O)c3ccc(O)cc3)C2=O)c2ccccc21 | -0.17% (inactive) | 1.25% (inactive)
13 | CC(C)C(=O)Nc1ccc2c(c1)oc1ccccc12 | 0.52% (inactive) | 5.43% (inactive)
14 | Nc1ccccc1/C=N\N=C/c1ccccc1N | 1.76% (inactive) | 12.4% (active)
15 | O=C(Oc1ccc([N+](=O)[O-])cc1)c1ccc2ccccc2n1 | -0.2% (inactive) | 4.02% (inactive)
16 | CCCCN(C)C(=O)c1ccc2c(c1)N(CC)C(=O)c1ccccc1S2(=O)=O | -0.28% (inactive) | 0.81% (inactive)
17 | O=c1[nH]c(CCl)nc2cc(-c3ccc(Cl)cc3)sc12 | 0.52% (inactive) | 1.27% (inactive)
18 | NS(=O)(=O)c1ccc2nc(NC(=O)CS(=O)(=O)c3ccc(F)cc3)sc2c1 | -0.28% (inactive) | 3.34% (inactive)
19 | O=C(/C=C/c1cnc2ccccc2n1)NC1CCCCCC1 | 0.79% (inactive) | 4.58% (inactive)
20 | Cc1ccc(NN=Nc2nc3c([nH]2)c(=O)n(C)c(=O)n3C)cc1 | -0.08% (inactive) | 3.07% (inactive)
21 | CNc1nc(Nc2ccc(C)c(Cl)c2)nc(N)c1[N+](=O)[O-] | 0.77% (inactive) | 10.9% (active)
22 | COC(=O)C1=NN(c2ccccc2)C2C(=O)N(c3ccccc3OC)C(=O)C12 (configuration not stated) | -0.15% (inactive) | -0.03% (inactive)
23 | COc1ccc(C2COC(=O)C2=N)c(NC(=O)c2ccccc2)c1 (configuration not stated) | -0.25% (inactive) | 4.45% (inactive)
24 | COc1ccc(-c2c3c(=O)n(C)c(=O)n(C)c3cn2-c2cccc(OC)c2)cc1 | -0.23% (inactive) | 3.87% (inactive)
25 | COc1ccccc1OCC(=O)O/N=C(\N)c1ccccn1 | 0.86% (inactive) | 5.68% (active)
26 | CCOc1ccc(C2c3[nH]c4ccccc4c3CCN2Cc2cn(CC)nc2C)cc1 (configuration not stated) | -0.18% (inactive) | 3.63% (inactive)

Row | Compound | activation [1] | activation [2]
27 | COc1ccc(CNC(=O)c2ccc3oc(C(C)C)nc3c2)cc1 | 0.72% (inactive) | 2.54% (inactive)
28 | C(=N\Nc1ccc2ccccc2n1)/c1ccc2c(c1)OCO2 | 1.28% (inactive) | 4.85% (inactive)
29 | O=C(c1cc(-c2ccccc2O)on1)N1CCCC1 | 0.82% (inactive) | 6.57% (active)
30 | CCS(=O)(=O)N1Cc2ccccc2CC1C(=O)Nc1nc2ccc(F)cc2s1 (configuration not stated) | 0.39% (inactive) | 6.53% (active)
31 | CN1CCc2ccccc2C1Cc1ccccc1NC(=O)c1sc2ccccc2c1Cl (configuration not stated) | -0.05% (inactive) | 1.76% (inactive)
32 | O=C(Cn1ccc([N+](=O)[O-])n1)NCc1cccs1 | -0.27% (inactive) | 1.71% (inactive)
33 | C/C(=N/NC(=O)c1ccc(Br)o1)c1ccc(C)o1 | -0.01% (inactive) | 4.27% (inactive)
34 | COc1ccc(C2CC(c3cccs3)=Nc3ccccc3S2)cc1OC (configuration not stated) | -0.03% (inactive) | 2.78% (inactive)
35 | COc1cc2ccccc2cc1C(=O)Nc1ccccc1C | 0.82% (inactive) | 9.11% (active)
36 | Cc1ccnc(NC(=O)c2ccoc2C)c1 | 0.3% (inactive) | 3.77% (inactive)
37 | Cc1c(C(=O)Nc2ccccn2)oc2ccc(Br)cc12 | 1.8% (inactive) | 15.4% (active)
38 | Cc1cccc(Nc2nc(-c3ccccc3)cs2)n1 | 1.85% (inactive) | 16% (active)
39 | Cc1cccc(C(=O)N2CCc3c([nH]c4ccccc34)C2CC(C)C)n1 (configuration not stated) | 0.01% (inactive) | 6.29% (active)
40 | O=C(CN1CCCCC1)NC(=O)Nc1ccccc1F | 0.17% (inactive) | 1.2% (inactive)
41 | COc1ccccc1C(=O)NCc1nnc(SC(C)C(=O)Nc2nccs2)n1C (configuration not stated) | -0.14% (inactive) | 4.95% (inactive)
42 | COc1ccccc1NC(=O)c1ccc(C)s1 | 0.6% (inactive) | 8.4% (active)
43 | O=C(CSC(=S)N1CCOCC1)c1ccccc1 | 1% (inactive) | 5.12% (inactive)
44 | COc1ccc(Nc2nc(-c3ccccc3)cs2)cc1 | 1.88% (inactive) | 18.8% (active)
45 | Cc1ccc(OCc2nc3ccccc3n2C)cc1 | 1.32% (inactive) | 5.18% (inactive)
46 | O=C(Nc1ccc(Cl)cc1)C1c2cccc[n+]2CC(=O)N1Cc1ccc2c(c1)OCO2 (configuration not stated) | -0.2% (inactive) | 2.78% (inactive)
47 | O=C(COc1cccc(Cl)c1)NCc1ccccc1 | -0.12% (inactive) | 0.38% (inactive)
48 | Cc1cc(C)nc(Nc2n[nH]c(-c3ccccc3N)n2)n1 | 2.12% (inactive) | 8.91% (active)
49 | Clc1ccc(-c2cc(-c3ccccn3)on2)c(Cl)c1 | 1.95% (inactive) | 12.6% (active)
50 | COc1ccc(C(=O)C[n+]2ccc(C)cc2)cc1 | -0.34% (inactive) | 0.77% (inactive)
51 | OC(COc1ccc2ccccc2c1)CN1CCOCC1 (configuration not stated) | 0.33% (inactive) | 8.99% (active)

Reference: PubChem BioAssay
